Assay results: article PMC4380538 (Bioorganic & medicinal chemistry, 2015)
Entries after “also recorded” stand apart in the source; their conditions may differ.

Target: T1, hCCK2R (Homo sapiens, UniProt P32239)
T1 sequence (P32239 1-447): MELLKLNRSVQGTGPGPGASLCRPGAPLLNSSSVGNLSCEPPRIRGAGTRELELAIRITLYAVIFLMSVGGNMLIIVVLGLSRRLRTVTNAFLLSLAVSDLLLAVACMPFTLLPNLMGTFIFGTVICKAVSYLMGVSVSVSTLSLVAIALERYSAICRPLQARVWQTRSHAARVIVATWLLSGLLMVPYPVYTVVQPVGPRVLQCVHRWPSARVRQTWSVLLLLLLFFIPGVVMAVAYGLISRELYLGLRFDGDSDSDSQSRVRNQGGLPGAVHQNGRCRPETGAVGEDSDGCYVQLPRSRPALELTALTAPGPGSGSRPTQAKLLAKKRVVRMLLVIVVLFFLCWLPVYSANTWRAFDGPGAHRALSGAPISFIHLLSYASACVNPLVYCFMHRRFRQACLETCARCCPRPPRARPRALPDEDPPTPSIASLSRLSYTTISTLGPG
Test: Competitive binding assay
Conditions: against probe 3 (15 nM); concentration range 10^-5 to 10^-12 M
Summary of the method: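 HEK-293 cells engineered to overexpress hCCK2R and hMC4R, kept in selective medium and seeded at 240,000 cells/well in six-well plates (~1 × 10^6 cells at 90% confluence). Medium replaced with test compound (10^-5 to 10^-12 M, twelve levels) plus 15 nM Eu-labelled CCK4 probe in binding buffer for 1 h, 37 °C, CO₂. Cells pelleted and washed three times in basic buffer. DELFIA enhancement for 1 h, 37 °C. Supernatant read by TRF. Ki reported with SEM.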

Row | Compound | Competitive inhibition of probe 3 binding (in words)
1 | NC(=O)[C@H](CO)NC(=O)CCCCCn1cc(CN(Cc2cn(CCCCCC(=O)N[C@@H](CO)C(N)=O)nn2)Cc2cn(CCCCCC(=O)N[C@@H](CO)C(N)=O)nn2)nn1 [Compound 15] | not competitive inhibitors; also recorded: did not interfere with the binding and uptake of probe 3
2 | NC(=O)[C@H](CO)NC(=O)CCCCCn1cc(COc2cc(OCc3cn(CCCCCC(=O)N[C@@H](CO)C(N)=O)nn3)cc(OCc3cn(CCCCCC(=O)N[C@@H](CO)C(N)=O)nn3)c2)nn1 [Compound 16] | not competitive inhibitors; also recorded: did not interfere with the binding and uptake of probe 3
